This is an account of results in ChEMBL document CHEMBL3526116, “Toxicological evaluation of acyl glucuronides of nonsteroidal anti-inflammatory drugs using human embryonic kidney 293 cells stably expressing human UDP-glucuronosyltransferase and human hepatocytes” (Drug Metab Dispos, 2011).

Data set [1] concerns HEK293. Nature of the data set: Cytotoxicity against HEK293 cells expressing UGT1A3 assessed as decrease in cell viability at 1 mM measured at 24 hrs by MTT assay. Format: ADME, cell-based. To be noted: human, hek293, 24 h, 1000 µM. A general note: Formazan colour is commonly taken as a measure of viable cells.
For data set [2], the system named is HEK293. In words: Genotoxicity in HEK293 cells expressing UGT1A3 assessed as DNA strand breaks at 0.1 mM after 24 hrs by comet assay. It counts as toxicity, cell-based. To be noted: human, hek293, 24 h, 100 µM. In short, it runs like this: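 HEK293 cells stably expressing UGT1A3, seeded 24 h before treatment and exposed 24 h in 0.5% FBS DMEM (vehicle 0.1% DMSO). Alkaline comet assay: low-melting agarose embedding, lysis pH 10 for 1 h at 4°C, 30 min unwinding in NaOH/EDTA, electrophoresis 300 mA for 20 min, ethidium bromide stain. Tail extent moment scored on 150-180 cells over more than 3 experiments, median (IQR).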

Data set [3] deals with HEK293. Nature of the data set: Cytotoxicity against HEK293 cells expressing UGT1A3 assessed as decrease in cell viability at 1 mM by MTT assay. It counts as ADME, cell-based. As to conditions: human, hek293, 1000 µM; TDE = time-dependent effect; call rule not given here.
In data set [4] the test system is HEK293. Nature of the data set: Cytotoxicity against HEK293 cells expressing UGT assessed as decrease in cell viability at 1 mM measured up to 72 hrs by MTT assay. Format: ADME, cell-based. As to conditions: human, hek293, 72 h, 1000 µM. In short, it runs like this: (§1)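 Mock and UGT1A3/UGT1A4 stable HEK293 cells given drug for up to 72 h; viability measured by WST-8-based MTT assay.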

Data set [5] deals with HEK293. Nature of the data set: Cytotoxicity against mock transfected HEK293 cells assessed as decrease in cell viability by measuring intracellular ATP content at 1 mM by CellTiter-Glo luminescent assay. It counts as cell-based. To be noted: human, hek293, 1000 µM; TDE = time-dependent effect. In short, it runs like this:
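Mock-transfected HEK293 cells seeded at 2 x 10^4 cells/well in DMEM with 0.5% FBS, drug added at once and incubated 6, 12 or 24 h. Viability read either by WST-8 (CCK-8) formazan absorbance at 450 nm or by intracellular ATP luminescence (CellTiter-Glo), as percent of control cells; mean ± SD of triplicates. Final DMSO ≤0.1%.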

Data set [6] deals with Hepatocyte. In words: Cytotoxicity against human hepatocytes assessed as decrease in cell viability by measuring intracellular ATP content at 1 mM measured at 6 hrs by CellTiter-Glo luminescent assay in absence of acyl glucuronidation inhibitor (-)-borneol. Format: cell-based. To be noted: 1000 µM. The method in brief: (§2)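 Human hepatocytes (pooled, cryopreserved), 2 × 10^4 cells/well on collagen in HCM with 0.5% FBS and 10 nM estradiol; 30-min preincubation ± 1 mM (-)-borneol, then drug 6 h. Intracellular ATP measured by CellTiter-Glo luminescence, percent of control cells. Triplicates, mean ± SD.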
For orientation: Cellular ATP, detected with luciferase, serves as a proxy for viable cell number.

Data set [7] has as its system Hepatocyte. In words: Cellular uptake in human hepatocytes at 1 mM measured at 6 hrs by LC-MS/MS analysis in presence of acyl glucuronidation inhibitor (-)-borneol. It counts as ADME, cell-based. To be noted: 1000 µM. In short, it runs like this:
(§3)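 Cryopreserved pooled human hepatocytes on collagen-coated wells, 2 × 10^5 cells/well in HCM medium with 0.5% FBS, preincubated 30 min with or without 1 mM (-)-borneol, then drug for 6 h; DMSO ≤0.2% final. Parent drug in cell fraction measured by LC-MS/MS after methanol/acetic acid extraction. Mean ± SD of triplicates.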

Data set [8] deals with HEK293. Nature of the data set: Genotoxicity in HEK293 cells expressing UGT1A3 assessed as DNA strand breaks at 1 mM after 24 hrs by comet assay. Format: toxicity, cell-based. As to conditions: human, hek293, 24 h, 1000 µM. The method in brief:
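Alkaline comet assay: HEK/UGT1A3 cells seeded 24 h before, treated 24 h in DMEM with 0.5% FBS (vehicle 0.1% DMSO; MMS 0.1 mM positive control). Cells embedded in LMP agarose, lysed 1 h at 4°C at pH 10, unwound 30 min in NaOH/EDTA, electrophoresed 300 mA 20 min, ethidium-stained; tail moment scored on 150-180 comets over >3 experiments, median (IQR).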

Data set [9] has as its system HEK293. In words: Cytotoxicity against HEK293 cells expressing UGT1A3 assessed as decrease in cell viability by measuring intracellular ATP content at 1 mM by CellTiter-Glo luminescent assay. It counts as ADME, cell-based. To be noted: human, hek293, 1000 µM; TDE = time-dependent effect. The method in brief:
(§4)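 UGT1A3 or UGT1A4 stable HEK293 cells, 2 x 10^4 cells/well in 0.1 mL DMEM with 0.5% FBS, drug for 6, 12 or 24 h. Viability from intracellular ATP via CellTiter-Glo luminescence, expressed as percent of control cells. Mean ± SD of triplicates.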

Data set [10] relates to HEK293. In words: Cytotoxicity against HEK293 cells expressing UGT assessed as LDH leakage at 1 mM after 6 to 24 hrs by spectrophotometric analysis relative to total cell LDH level. Format: ADME, cell-based. As to conditions: human, hek293, 1000 µM. In short, it runs like this: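 Stable UGT-expressing or mock HEK293 lines in DMEM with 0.5% FBS, 2 x 10^4 cells/well, drug for 6, 12 or 24 h. LDH released into medium read at 490 nm (690 nm reference); percentage calculated against maximum release from control cells lysed with 1% Triton X-100.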
A general note: LDH in the medium is a marker of cell lysis.

For data set [11], the system named is Hepatocyte. In words: Cytotoxicity against human hepatocytes assessed as decrease in cell viability by measuring intracellular ATP content at 1 mM measured at 6 hrs by CellTiter-Glo luminescent assay in presence of acyl glucuronidation inhibitor (-)-borneol. Format: cell-based. As to conditions: 1000 µM. In short, it runs like this:
as §2

For data set [12], the system named is HEK293. In words: Cytotoxicity against mock transfected HEK293 cells assessed as decrease in cell viability at 1 mM by MTT assay. It counts as cell-based. As to conditions: human, hek293, 1000 µM; TDE = time-dependent effect.
The test system of data set [13] is Hepatocyte. In words: Cellular uptake in human hepatocytes at 1 mM measured at 6 hrs by LC-MS/MS analysis in absence of acyl glucuronidation inhibitor (-)-borneol. Format: ADME, cell-based. As to conditions: 1000 µM. The method in brief:
as §3

The subject of data set [14] is Hepatocyte. Nature of the data set: Cytotoxicity against human hepatocytes assessed as decrease in cell viability at 1 mM measured at 6 hrs […] in presence of acyl glucuronidation inhibitor (-)-borneol. Format: cell-based. To be noted: 1000 µM.
The subject of data set [15] is HEK293. In words: Cytotoxicity against HEK293 cells expressing UGT1A4 assessed as decrease in cell viability at 1 mM by MTT assay. Format: ADME, cell-based. To be noted: human, hek293, 1000 µM; TDE = time-dependent effect.
For data set [16], the system named is HEK293. Nature of the data set: Cytotoxicity against HEK293 cells expressing UGT1A4 assessed as decrease in cell viability by measuring intracellular ATP content at 1 mM by CellTiter-Glo luminescent assay. As to conditions: human, hek293, 1000 µM; TDE = time-dependent effect. Format: ADME, cell-based. The method in brief:
as §4

Data set [17] concerns HEK293. In words: Cytotoxicity against HEK293 cells expressing UGT1A4 assessed as decrease in cell viability at 1 mM measured at 24 hrs by MTT assay. It counts as ADME, cell-based. As to conditions: human, hek293, 24 h, 1000 µM.
Data set [18] relates to HEK293. Nature of the data set: Cytotoxicity against HEK293 cells expressing UGT1A4 assessed as decrease in cell viability at 0.1 mM measured at 24 hrs […]. It counts as ADME, cell-based. To be noted: human, hek293, 24 h, 100 µM.
Data set [19] has as its system HEK293. Nature of the data set: Cytotoxicity against HEK293 cells expressing UGT assessed as decrease in cell viability at 0.1 mM measured up to 72 hrs by MTT assay. It counts as ADME, cell-based. To be noted: human, hek293, 72 h, 100 µM. The method in brief:
as §1

Data set [20] has as its system HEK293. In words: Cytotoxicity against HEK293 cells expressing UGT1A3 assessed as decrease in cell viability at 0.1 mM measured at 24 hrs by MTT assay. To be noted: human, hek293, 24 h, 100 µM. It counts as ADME, cell-based.

Bounds are passed on as bounds.

Consider `COc1ccc2c(c1)c(CC(=O)O)c(C)n2C(=O)c1ccc(Cl)cc1` [INDOMETHACIN], for which the Activity result in data set [1] is given as “Non-toxic”.
On the same count and under the same terms, for `Cc1cccc(Nc2ccccc2C(=O)O)c1C` [MEFENAMIC ACID] the value was “Non-toxic”.
On to `COS(C)(=O)=O` [METHANESULFONIC ACID METHYL ESTER], for which the Activity entry in [2] is recorded as “Toxic”.
Consider `COc1c(C)c2c(c(O)c1C/C=C(\C)CCC(=O)O)C(=O)OC2` [MYCOPHENOLIC ACID], for which, in data set [1], the Activity result is given as “Non-toxic”.
Take `COc1ccc2cc([C@H](C)C(=O)O)ccc2c1` [NAPROXEN]: the Activity entry in data set [3] was “tde”; in data set [4], “Non-toxic”; in data set [5], “tde”; in data set [6] it was “Toxic”; in data set [8] it was “Non-toxic”; in data set [9], “tde”. Besides, the Activity was under 5.4% in data set [10]; “Toxic” in data set [11]; “tde” in data set [12]; “Toxic” in data set [14]; “tde” in [15]; “tde” in [16]. Also, the Drug uptake result in data set [7] and in [13] was “Active” throughout.
For the molecule `O=C(O)c1cccnc1Nc1cccc(C(F)(F)F)c1` [NIFLUMIC ACID], the Activity entry in data set [1] was “Non-toxic”.
Same read-out and setting: for `CCCN(CCC)S(=O)(=O)c1ccc(C(=O)O)cc1` [PROBENECID] the value was “Non-toxic”.
As to `O=C(O)c1ccccc1O` [SALICYLIC ACID], the Activity result in [4], in data set [1] and in data set [17] was “Non-toxic” in each case.
Take `Cc1cc(CC(=O)O)n(C)c1C(=O)c1ccc(Cl)cc1` [ZOMEPIRAC]: the Activity result in data set [18], in [19] and in data set [20] was “Non-toxic” in each case.
